ChEMBL document CHEMBL5303300, “EUbOPEN Chemogenomics Library - Multiplex” (2023)
Several values for one entry are separate records, joined by “and”; a condition that tells them apart may be missing. Identical values can stand only once.

Experiments:
Fibroblast = assay: Multiplex assay against human fibroblast; type: toxicity, cell-based; conditions: number of replicates 2
Summary of the method: (§1)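 Cells stained live at seeding with Hoechst33342, BioTracker Green Microtubule Cytoskeleton Dye, MitoTracker Red and Annexin V Alexa Fluor 680 were imaged on a CQ1 microscope at 37°C and 5% CO2 after compound addition. Their classification by CellPathfinder machine-learning gating ran from Hoechst high-intensity objects versus normal cells, to healthy, pyknosed or fragmented nuclei among normal cells, to mitotic or apoptotic among pyknosed cells. Tubulin, mitochondrial-mass and membrane-permeability phenotypes are per cents of healthy-nucleus cells.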

HEK-293T = assay: Multiplex assay against HEK293T; type: toxicity, cell-based; conditions: human, number of replicates 2; summary of the method: as §1
[1] = 12 h, 1 µM, compound concentration 1 uM
[2] = 12 h, 10 µM, compound concentration 10 uM
[3] = 24 h, 1 µM, compound concentration 1 uM
[4] = 24 h, 10 µM, compound concentration 10 uM
[5] = 48 h, 1 µM, compound concentration 1 uM
[6] = 48 h, 10 µM, compound concentration 10 uM

COc1ccc(CC[C@@H](OC(=O)[C@@H]2CCCCN2C(=O)[C@H](c2cc(OC)c(OC)c(OC)c2)C2CCCCC2)c2cccc(OCCN3CCOCC3)c2)cc1OC
Population Apoptotic (%) (Fibroblast; [1]): 42% and 47%
Population Fragmented Nuclei (%) (Fibroblast; [1]): 12% and 11%
Population Healthy Nuclei (%) (Fibroblast; [1]): 65% and 64%
Population Hoechst High Intensity Objects (%) (Fibroblast; [1]): 0%
Population Membrane Permeable-Phenotype (%) (Fibroblast; [1]): 20%
Population Mitochondria Different-Phenotype (%) (Fibroblast; [1]): 7% and 2%
Population Mitotic Cells (%) (Fibroblast; [1]): 57% and 52%
Population Normal (%) (Fibroblast; [1]): 100% and 99%
Population Pyknosed Nuclei (%) (Fibroblast; [1]): 21% and 23%
Population Tubulin-Different-Phenotype (%) (Fibroblast; [1]): 81% and 69%
Total Cell Count (Fibroblast; [1]): 227 and 146
Population Apoptotic (%) (Fibroblast; [2]): 51% and 55%
Population Fragmented Nuclei (%) (Fibroblast; [2]): 14% and 19%
Population Healthy Nuclei (%) (Fibroblast; [2]): 60% and 59%
Population Hoechst High Intensity Objects (%) (Fibroblast; [2]): 0%
Population Membrane Permeable-Phenotype (%) (Fibroblast; [2]): 25% and 21%
Population Mitochondria Different-Phenotype (%) (Fibroblast; [2]): 14% and 11%
Population Mitotic Cells (%) (Fibroblast; [2]): 48% and 44%
Population Normal (%) (Fibroblast; [2]): 99% and 100%
Population Pyknosed Nuclei (%) (Fibroblast; [2]): 24% and 20%
Population Tubulin-Different-Phenotype (%) (Fibroblast; [2]): 89% and 84%
Total Cell Count (Fibroblast; [2]): 188 and 273
Population Apoptotic (%) (Fibroblast; [3]): 50% and 59%
Population Fragmented Nuclei (%) (Fibroblast; [3]): 7% and 20%
Population Healthy Nuclei (%) (Fibroblast; [3]): 67% and 51%
Population Hoechst High Intensity Objects (%) (Fibroblast; [3]): 0%
Population Membrane Permeable-Phenotype (%) (Fibroblast; [3]): 10% and 9%
Population Mitochondria Different-Phenotype (%) (Fibroblast; [3]): 14%
Population Mitotic Cells (%) (Fibroblast; [3]): 50% and 40%
Population Normal (%) (Fibroblast; [3]): 99% and 100%
Population Pyknosed Nuclei (%) (Fibroblast; [3]): 24% and 28%
Population Tubulin-Different-Phenotype (%) (Fibroblast; [3]): 74% and 65%
Total Cell Count (Fibroblast; [3]): 207 and 148
Population Apoptotic (%) (Fibroblast; [4]): 66% and 71%
Population Fragmented Nuclei (%) (Fibroblast; [4]): 14% and 20%
Population Healthy Nuclei (%) (Fibroblast; [4]): 59% and 56%
Population Hoechst High Intensity Objects (%) (Fibroblast; [4]): 0%
Population Membrane Permeable-Phenotype (%) (Fibroblast; [4]): 15% and 6%
Population Mitochondria Different-Phenotype (%) (Fibroblast; [4]): 24% and 45%
Population Mitotic Cells (%) (Fibroblast; [4]): 33% and 28%
Population Normal (%) (Fibroblast; [4]): 99%
Population Pyknosed Nuclei (%) (Fibroblast; [4]): 26% and 22%
Population Tubulin-Different-Phenotype (%) (Fibroblast; [4]): 86% and 89%
Total Cell Count (Fibroblast; [4]): 193 and 253
Population Apoptotic (%) (Fibroblast; [5]): 71% and 82%
Population Fragmented Nuclei (%) (Fibroblast; [5]): 6% and 14%
Population Healthy Nuclei (%) (Fibroblast; [5]): 77% and 66%
Population Hoechst High Intensity Objects (%) (Fibroblast; [5]): 0%
Population Membrane Permeable-Phenotype (%) (Fibroblast; [5]): 8% and 17%
Population Mitochondria Different-Phenotype (%) (Fibroblast; [5]): 3% and 10%
Population Mitotic Cells (%) (Fibroblast; [5]): 28% and 17%
Population Normal (%) (Fibroblast; [5]): 100% and 99%
Population Pyknosed Nuclei (%) (Fibroblast; [5]): 16% and 18%
Population Tubulin-Different-Phenotype (%) (Fibroblast; [5]): 61% and 51%
Total Cell Count (Fibroblast; [5]): 199 and 150
Population Apoptotic (%) (Fibroblast; [6]): 85% and 80%
Population Fragmented Nuclei (%) (Fibroblast; [6]): 22% and 29%
Population Healthy Nuclei (%) (Fibroblast; [6]): 59% and 55%
Population Hoechst High Intensity Objects (%) (Fibroblast; [6]): 1% and 0%
Population Membrane Permeable-Phenotype (%) (Fibroblast; [6]): 20% and 8%
Population Mitochondria Different-Phenotype (%) (Fibroblast; [6]): 27% and 30%
Population Mitotic Cells (%) (Fibroblast; [6]): 14% and 20%
Population Normal (%) (Fibroblast; [6]): 98% and 99%
Population Pyknosed Nuclei (%) (Fibroblast; [6]): 17% and 15%
Population Tubulin-Different-Phenotype (%) (Fibroblast; [6]): 91%
Total Cell Count (Fibroblast; [6]): 195 and 265
Population Apoptotic (%) (HEK-293T; [1]): 53% and 42%
Population Fragmented Nuclei (%) (HEK-293T; [1]): 5% and 3%
Population Healthy Nuclei (%) (HEK-293T; [1]): 82% and 83%
Population Hoechst High Intensity Objects (%) (HEK-293T; [1]): 7% and 6%
Population Membrane Permeable-Phenotype (%) (HEK-293T; [1]): 7% and 6%
Population Mitochondria Different-Phenotype (%) (HEK-293T; [1]): 27% and 28%
Population Mitotic Cells (%) (HEK-293T; [1]): 46% and 57%
Population Normal (%) (HEK-293T; [1]): 92% and 93%
Population Pyknosed Nuclei (%) (HEK-293T; [1]): 11% and 12%
Population Tubulin-Different-Phenotype (%) (HEK-293T; [1]): 77% and 92%
Total Cell Count (HEK-293T; [1]): 574 and 636
Population Apoptotic (%) (HEK-293T; [2]): 70% and 68%
Population Fragmented Nuclei (%) (HEK-293T; [2]): 2%
Population Healthy Nuclei (%) (HEK-293T; [2]): 85% and 83%
Population Hoechst High Intensity Objects (%) (HEK-293T; [2]): 10% and 11%
Population Membrane Permeable-Phenotype (%) (HEK-293T; [2]): 2%
Population Mitochondria Different-Phenotype (%) (HEK-293T; [2]): 75% and 72%
Population Mitotic Cells (%) (HEK-293T; [2]): 29% and 31%
Population Normal (%) (HEK-293T; [2]): 89% and 88%
Population Pyknosed Nuclei (%) (HEK-293T; [2]): 12% and 13%
Population Tubulin-Different-Phenotype (%) (HEK-293T; [2]): 68% and 58%
Total Cell Count (HEK-293T; [2]): 560 and 485
Population Apoptotic (%) (HEK-293T; [3]): 46% and 44%
Population Fragmented Nuclei (%) (HEK-293T; [3]): 9% and 4%
Population Healthy Nuclei (%) (HEK-293T; [3]): 81% and 86%
Population Hoechst High Intensity Objects (%) (HEK-293T; [3]): 10% and 8%
Population Membrane Permeable-Phenotype (%) (HEK-293T; [3]): 8% and 7%
